Calls of active or inactive are those of the source. The rule behind the calls is not given here.
Columns and labels:
[1] = system: MDA-MB-435; experiment: Reversal of paclitaxel resistance in multidrug resistant MDA435/LCC6 cells by MTS assay; format: functional, cell-based; details: Homo sapiens
Procedure, shortened: (§1)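 Resistant MDA435/LCC6 cells, 4-day MTS assay of paclitaxel or vinblastine dose-response with dimers at 5 µM or monomers at 10 µM. Verapamil 5 µM as positive control, DMSO 0.05% as solvent control. IC50 from curves, triplicate, some repeated three times and averaged.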

[2] = system: MDA-MB-435; experiment: Reversal of vinblastine resistance in multidrug resistant MDA435/LCC6 cells by MTS assay; format: functional, cell-based; details: Homo sapiens; procedure, shortened: as §1
[3] = system: MDA-MB-435; experiment: Reversal potency of vinblastine resistance in multidrug resistant MDA435/LCC6 cells by MTS assay; format: functional; details: Homo sapiens, in the assay text read “doxorubicin” for “vinblastine”
[4] = system: MDA-MB-435; experiment: Effect on P-gp-mediated drug efflux in multidrug resistant MDA435/LCC6 cells assessed as relative fold in intracellular DOX accumulation at 10 uM; format: functional, Homo sapiens
Procedure, shortened: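 Resistant MDA435/LCC6 cells grown to confluence, preincubated 30 min at 37 °C in fresh DMEM with modulator (0–20 µM), then DOX added (final 20 µM) for 2 h at 37 °C. Cells trypsinized, washed in cold PBS, lysed in 0.3 N HCl/50% ethanol, sonicated, centrifuged. Supernatant fluorescence read at ex 470/em 585 nm. Mean ± SD of three independent experiments.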

[5] = system: MDA-MB-435; experiment: Cytotoxicity against MDA435/LCC6 cells at 5 uM; format: functional, cell-based; details: Homo sapiens
[6] = system: MDA-MB-435; experiment: Cytotoxicity against MDA435/LCC6 cells at 10 uM; format: functional, cell-based; details: Homo sapiens
[7] = system: MDA-MB-435; experiment: Reversal of vinblastine resistance in multidrug resistant MDA435/LCC6 cells by MTS assay at 10 uM; format: functional, cell-based; details: Homo sapiens
Procedure, shortened: (§2)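 MDA435/LCC6 MDR cells in DMEM with 10% FBS, 2000 cells/well, allowed to attach for 24 h. Anticancer drug was added in serial concentrations with or without modulator (dimers 5 µM, monomers 10 µM; 0.05% DMSO solvent control), then grown for 4 days at 37 °C, 5% CO2. MTS/PMS was added for 2 h and A490 read. Survival was taken relative to DMSO controls; IC60 for DOX, IC50 for the others; triplicate.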

[8] = system: MDA-MB-435; experiment: Reversal of DOX resistance in multidrug resistant MDA435/LCC6 cells by MTS assay at 10 uM; format: functional, cell-based; details: Homo sapiens; procedure, shortened: as §2
[9] = system: P388/ADR; experiment: Reversal of DOX resistance in P388 ADR cells by MTS assay at 5 uM; format: functional, cell-based; details: Mus musculus
Procedure, shortened: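 P388/ADR cells: 3-day MTS assay of DOX dose-response with modulator at 5 µM, or 10 µM for monomers. Verapamil 5 µM and 0.05% DMSO as controls. IC50 from curves, triplicate points, mean ± SD of three independent experiments.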

[10] = system: MDA-MB-435; experiment: Antiproliferative activity against multidrug resistant MDA435/LCC6 cells in presence of 5 uM 1,13-bis[4'-((5,7-dihydroxy)-4H-chromen-4-on-2-yl)phenyl]-1,4,7,10,13-pentaoxatridecane by ELISA; format: functional, cell-based; details: Homo sapiens
Procedure, shortened: (§3)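 Resistant breast cells seeded 2000/well, allowed 24 h attachment, then exposed to anticancer-drug concentration series with or without 5 µM modulator for 4 days. MTS/PMS read at 490 nm after 2 h. IC50 from dose-response curves relative to 0.05% DMSO controls. RF = IC50 without modulator divided by IC50 with modulator.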

[11] = system: MDA-MB-435; experiment: Antiproliferative activity against multidrug resistant MDA435/LCC6 cells in presence of 5 uM verapamil by ELISA; format: functional, cell-based; details: Homo sapiens; procedure, shortened: as §3
[12] = system: MDA-MB-435; experiment: Relative fold, IC50 in absence to presence of 1,13-bis[4'-((5,7-dihydroxy)-4H-chromen-4-on-2-yl)phenyl]-1,4,7,10,13-pentaoxatridecane in multidrug resistant MDA435/LCC6 cells; format: functional, Homo sapiens; procedure, shortened: as §3
[13] = system: MDA-MB-435; experiment: Relative fold, IC50 in absence to presence of verapamil in multidrug resistant MDA435/LCC6 cells; format: functional, Homo sapiens; procedure, shortened: as §3
[14] = system: P388/ADR; experiment: Antiproliferative activity against adriamycin resistant P388 cells in presence of 5 uM 1,13-bis[4'-((5,7-dihydroxy)-4H-chromen-4-on-2-yl)phenyl]-1,4,7,10,13-pentaoxatridecane by ELISA; format: functional, cell-based; details: Mus musculus
Procedure, shortened: (§4)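 P388/ADR cells seeded 5000/well in RPMI 1640 with 10% FBS, given drug concentration series with or without 5 µM modulator for 3 days. MTS/PMS added for 2 h at 37 °C, absorbance at 490 nm. IC50 from dose-response curves versus 0.05% DMSO controls. RF = IC50 without modulator / IC50 with modulator.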

[15] = system: P388; experiment: Relative fold, IC50 in absence to presence of 1,13-bis[4'-((5,7-dihydroxy)-4H-chromen-4-on-2-yl)phenyl]-1,4,7,10,13-pentaoxatridecane in multidrug resistant P388 cells; format: functional, Mus musculus; procedure, shortened: as §4
[16] = system: MDA-MB-435; experiment: Antiproliferative activity against multidrug resistant MDA435/LCC6 cells by ELISA; format: functional, cell-based; details: Homo sapiens
Procedure, shortened: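 MTS/PMS proliferation assay: cells seeded 2000/well, drugs added after 24 h attachment, growth 4 days in DMEM with 10% FBS at 37 °C, 5% CO2. MTS/PMS added for 2 h, absorbance read at 490 nm. Survival is taken relative to DMSO (0.05%) controls. IC50 is read from dose-response curves, at least triplicate, repeated twice.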

[17] = system: MDA-MB-435; experiment: Antiproliferative activity against MDA435/LCC6 cells by ELISA; format: functional, cell-based; details: Homo sapiens
[18] = system: P388/ADR; experiment: Antiproliferative activity against adriamycin resistant P388 cells by ELISA; format: functional, cell-based; details: Mus musculus
Procedure, shortened: (§5)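 MTS/PMS proliferation assay: cells seeded 5000/well in RPMI 1640 with 10% FBS and penicillin/streptomycin at 37 °C, 5% CO2. Drug series added and cells grown 3 days. MTS/PMS added for 2 h at 37 °C, absorbance read at 490 nm. Survival relative to DMSO (0.05%) controls; IC50 from dose-response curves, at least triplicate.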

[19] = system: P388; experiment: Antiproliferative activity against P388 cells by ELISA; format: functional, cell-based; details: Mus musculus; procedure, shortened: as §5

Structure (SMILES) | Activity [5] | Activity [9] | IC50 [10] [nM] | Ratio IC50 [12] | IC50 [14] [nM] | Ratio IC50 [15] | IC50 [16] [nM] | IC50 [17] [nM] | IC50 [18] [nM] | IC50 [19] [nM] | further results
O=c1cc(-c2ccc(OCCOCCOCCOc3ccc(-c4cc(=O)c5c(O)cc(O)cc5o4)cc3)cc2)oc2cc(O)cc(O)c12 | inactive | – | – | – | – | – | – | – | – | – | IC50 [1]: 21.5 nM; IC50 [2]: 0.87 nM; IC60 [3]: 1300 nM; Activity [4]: 4
O=c1cc(-c2ccc(OCCOCCOc3ccc(-c4cc(=O)c5c(O)cc(O)cc5o4)cc3)cc2)oc2cc(O)cc(O)c12 | inactive | – | – | – | – | – | – | – | – | – | IC50 [1]: 19.9 nM; IC50 [2]: 0.61 nM; IC60 [3]: 1300 nM; Activity [4]: 4.5
O=c1cc(-c2ccc(OCCOCCOCCOCCO)cc2)oc2cc(O)cc(O)c12 | – | – | – | – | – | – | – | – | – | – | Activity [6]: inactive; EC50 [1]: > 10000 nM; Activity [7]: inactive; Activity [8]: inactive
O=c1cc(-c2ccc(OCCOCCOCCO)cc2)oc2cc(O)cc(O)c12 | – | – | – | – | – | – | – | – | – | – | Activity [6]: inactive; Activity [7]: inactive; Activity [8]: inactive
O=c1cc(-c2ccc(OCCOCCOCCOCCOCCOCCOCCOCCOCCOc3ccc(-c4cc(=O)c5c(O)cc(O)cc5o4)cc3)cc2)oc2cc(O)cc(O)c12 | inactive | inactive | – | – | – | – | – | – | – | – | –
O=c1cc(-c2ccc(OCCOCCOCCOCCOCCOCCOCCOCCOc3ccc(-c4cc(=O)c5c(O)cc(O)cc5o4)cc3)cc2)oc2cc(O)cc(O)c12 | inactive | inactive | – | – | – | – | – | – | – | – | –
O=c1cc(-c2ccc(OCCOCCOCCOCCOCCOCCOCCOc3ccc(-c4cc(=O)c5c(O)cc(O)cc5o4)cc3)cc2)oc2cc(O)cc(O)c12 | inactive | inactive | – | – | – | – | – | – | – | – | –
O=c1cc(-c2ccc(OCCOCCOCCOCCOCCOCCOc3ccc(-c4cc(=O)c5c(O)cc(O)cc5o4)cc3)cc2)oc2cc(O)cc(O)c12 | inactive | inactive | – | – | – | – | – | – | – | – | –
O=c1cc(-c2ccc(OCCOCCOCCOCCOCCOc3ccc(-c4cc(=O)c5c(O)cc(O)cc5o4)cc3)cc2)oc2cc(O)cc(O)c12 | inactive | inactive | – | – | – | – | – | – | – | – | –
O=c1cc(-c2ccc(OCCOc3ccc(-c4cc(=O)c5c(O)cc(O)cc5o4)cc3)cc2)oc2cc(O)cc(O)c12 | inactive | inactive | – | – | – | – | – | – | – | – | –
COc1cccc2c1C(=O)c1c(O)c3c(c(O)c1C2=O)C[C@@](O)(C(=O)CO)C[C@@H]3O[C@H]1C[C@H](N)[C@H](O)[C@H](C)O1 [DOXORUBICIN] | – | – | 550 | 9 | 123 | 14 | 4690 | 300 | 1740 | 22 | IC50 [11]: 300 nM; Ratio IC50 [13]: 16
O=C1c2c(O)ccc(O)c2C(=O)c2c(NCCNCCO)ccc(NCCNCCO)c21 [MITOXANTRONE] | – | – | 646 | 2.2 | 194 | 2 | 1440 | 0.35 | 395 | 4.3 | –
CC(=O)O[C@H]1C(=O)[C@@]2(C)[C@H]([C@H](OC(=O)c3ccccc3)[C@]3(O)C[C@H](OC(=O)[C@H](O)[C@@H](NC(=O)c4ccccc4)c4ccccc4)C(C)=C1C3(C)C)[C@]1(OC(C)=O)CO[C@@H]1C[C@@H]2O [PACLITAXEL] | – | – | 4.8 | 22 | 30 | 55 | 105 | 2.9 | 1640 | 22 | IC50 [11]: 5.2 nM; Ratio IC50 [13]: 20
COc1ccc(CCN(C)CCCC(C#N)(c2ccc(OC)c(OC)c2)C(C)C)cc1OC (stereo not drawn) [VERAPAMIL] | – | – | – | – | – | – | – | – | – | – | EC50 [1]: 700 nM; IC50 [1]: 5.2 nM; IC50 [2]: 0.25 nM
CC[C@]1(O)C[C@@H]2CN(CCc3c([nH]c4ccccc34)[C@@](C(=O)OC)(c3cc4c(cc3OC)N(C)[C@H]3[C@@](O)(C(=O)OC)[C@H](OC(C)=O)[C@]5(CC)C=CCN6CC[C@]43[C@@H]65)C2)C1 [VINBLASTINE] | – | – | 0.42 | 10 | 4.3 | 22 | 4.4 | 0.34 | 95 | 4.1 | IC50 [11]: 0.29 nM; Ratio IC50 [13]: 15
CC[C@]1(O)C[C@H]2CN(CCc3c([nH]c4ccccc34)[C@@](C(=O)OC)(c3cc4c(cc3OC)N(C=O)[C@H]3[C@@](O)(C(=O)OC)[C@H](OC(C)=O)[C@]5(CC)C=CCN6CC[C@]43[C@@H]65)C2)C1 [VINCRISTINE] | – | – | 0.63 | 41 | 4.5 | 66 | 26 | 0.29 | 299 | 2.2 | –
